Experimental findings from PubChem BioAssay are described below.

The source made the active and inactive calls.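 How the source made its calls, unless noted: active means visually confirmed hit in the image check and inhibition above 20%; inconclusive means visually confirmed hit but inhibition not above 20%; inactive means no visual hit in the image check.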

A short description of test [1]: inhibitors of TNFa-induced NFkB p65 translocation, primary screen, imaging, HUVEC, MLSMR starter and 10KST1 sets (AID 438;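 active means inhibition above 20% together with a positive visual image hit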;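 further: compound added about 3h40 before a 20 min TNFalpha stimulation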;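 on inhibition: signal is the nuclear over cytoplasmic p65 intensity ratio per well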). The settings on record: HUVEC TNFa-induced p65 nuclear translocation; cell count: measured here: nuclei count (cytotoxicity indicator), at 2.08 µM; inhibition: at 2 µM, stronger effect = higher value, 0% TNFa-plus-vehicle, 100% no-TNFa wells.
A short description of test [2]: inhibitors of E-selectin induction by TNFa, primary screen, imaging, HUVEC, immunofluorescence, MLSMR starter and 10KST1 sets (AID 487).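 On inhibition: signal is fraction of cell area covered by stained E-selectin grains.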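 On nuclei count: 100% = median nuclei count of all wells on the same plate.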 The settings on record: HUVEC TNFalpha-induced E-selectin immunofluorescence imaging, at 2 µM; inhibition: stronger effect = higher value; nuclei count: measured here: cell number, toxicity.
Test [3] is described as follows: DUSP6 inhibitors restoring Erk phosphorylation by chemical complementation, primary imaging in DUSP6-transfected HeLa (AID 609;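 active means compounds giving at least 50% inhibition in the cell-based MKP-3 phosphatase rescue imaging test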;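 on inhibition: phospho-Erk level distribution per well compared with pooled transfected vehicle control wells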). Particulars: HeLa MKP-3 transfected, phospho-Erk imaging KS statistic, at 10 µM, cells stimulated with TPA for 15 min.
The target of test [4] is Dual specificity protein phosphatase 6 (Homo sapiens) (UniProt Q16828). The test is described as above. Particulars: HeLa MKP-3 transfected, phospho-Erk imaging KS statistic; at 10 µM; stronger effect = higher value; cells stimulated with TPA for 15 min.
Dual specificity protein phosphatase 6 (Homo sapiens), sequence (Q16828 whole entry, looked up): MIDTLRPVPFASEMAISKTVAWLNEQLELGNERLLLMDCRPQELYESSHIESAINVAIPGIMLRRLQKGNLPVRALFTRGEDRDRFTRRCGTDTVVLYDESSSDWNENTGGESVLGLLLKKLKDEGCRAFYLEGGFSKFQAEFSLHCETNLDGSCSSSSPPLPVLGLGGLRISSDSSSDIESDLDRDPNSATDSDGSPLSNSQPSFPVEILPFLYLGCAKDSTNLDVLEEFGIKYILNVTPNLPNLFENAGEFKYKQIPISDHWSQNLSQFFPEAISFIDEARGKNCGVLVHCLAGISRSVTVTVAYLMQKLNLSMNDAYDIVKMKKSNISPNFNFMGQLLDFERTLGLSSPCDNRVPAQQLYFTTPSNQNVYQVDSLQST
The target of test [5] is Voltage-gated potassium channel subunit beta-2 (Rattus norvegicus) (UniProt P62483). Kind of test: KvBeta enzyme negative modulators, primary screen, biochemical, NADPH fluorescence (AID 622;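 active means fluorescence slope higher than the sample average by over 3 SD, cut at about -0.22 in these data, passing the limit was not always enough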;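 further: slope of raw intensity against log time taken from 70 to 1610 s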). The settings on record: recombinant KvBeta, 4-cyanobenzaldehyde reduction, at 10 µM, stronger effect = higher value.
Voltage-gated potassium channel subunit beta-2 (Rattus norvegicus), sequence (P62483 whole entry, looked up): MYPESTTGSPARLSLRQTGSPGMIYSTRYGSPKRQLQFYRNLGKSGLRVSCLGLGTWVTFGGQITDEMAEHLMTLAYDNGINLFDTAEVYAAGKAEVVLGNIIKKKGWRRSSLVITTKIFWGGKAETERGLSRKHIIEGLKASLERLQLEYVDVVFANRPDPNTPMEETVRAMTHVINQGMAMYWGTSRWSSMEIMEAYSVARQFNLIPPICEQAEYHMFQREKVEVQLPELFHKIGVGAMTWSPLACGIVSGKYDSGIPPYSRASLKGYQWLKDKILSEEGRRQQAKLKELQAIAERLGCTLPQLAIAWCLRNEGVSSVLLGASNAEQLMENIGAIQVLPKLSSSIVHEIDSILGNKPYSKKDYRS
For test [6] the target is unchanged. Kind of test: KvBeta positive modulators, primary screen, biochemical, NADPH fluorescence (AID 623;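 active means NADPH fluorescence slope more negative than the mean of all samples by about 3 SD, 99.7% confidence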;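 further: fluorescence intensity change per second fitted from 20 to 320 s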). The settings on record: Recombinant KvBeta, NADPH fluorescence decrease slope, 10 min; at 10 µM; stronger effect = lower value.
For test [7], the target named is Alpha-2C adrenergic receptor (Homo sapiens) (UniProt P18825). Kind of test: modulators of alpha2C/GIRK thallium flux, primary screen, cell-based, HEK293 alpha2C/GIRK1/2 (AID 624;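 active means fluorescence slope after compound addition differing from the mean of all screened samples at 99.7% confidence, in either direction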;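 further: slope of fluorescence ratio to pre-addition baseline per second over 15 to 24 s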). The settings on record: thallium flux BTC fluorescence, at 10 µM, actives lie on both sides.
Alpha-2C adrenergic receptor (Homo sapiens), sequence (P18825 whole entry, looked up): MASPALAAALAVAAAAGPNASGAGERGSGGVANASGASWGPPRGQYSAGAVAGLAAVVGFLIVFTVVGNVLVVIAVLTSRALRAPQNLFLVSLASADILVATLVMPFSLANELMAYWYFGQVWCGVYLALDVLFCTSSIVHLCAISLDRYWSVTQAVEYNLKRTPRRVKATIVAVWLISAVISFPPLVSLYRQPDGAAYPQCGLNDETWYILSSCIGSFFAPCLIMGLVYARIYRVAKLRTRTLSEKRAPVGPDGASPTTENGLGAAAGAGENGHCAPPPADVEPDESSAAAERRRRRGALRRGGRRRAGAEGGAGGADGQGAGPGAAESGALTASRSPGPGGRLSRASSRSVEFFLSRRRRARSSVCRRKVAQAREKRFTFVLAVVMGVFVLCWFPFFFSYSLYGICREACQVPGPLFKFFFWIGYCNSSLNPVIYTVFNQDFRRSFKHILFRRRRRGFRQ
Test [8] is described as follows: inhibitors of larval lipid processing in zebrafish, primary screen, whole organism, PED6 fluorescence, gall bladder and intestine (AID 686;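 active means a full or partial loss of lipid-probe fluorescence in the fish gall bladder, intestine or both, judged by eye; inactive means no fluorescence loss, or compound toxic to the fish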;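 further: larvae 5 to 7 days old with five fish per well; signal comes from phospholipase A2 cleavage of quenched PED6 carried via bile; overnight exposure to compound and PED6 before scoring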). The settings on record: Zebrafish larvae PED6 lipid processing, fluorescence scoring; screened at 20 µM (by protocol). The gist of the method:
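Test system – live zebrafish larvae aged 5-7 days, whole organism · Buffer or medium – E3 fish medium · Reagent – quenched phospholipase substrate PED6, 100 nM final, ingested by larvae · Doses – 20 µM single dose · Incubation – overnight compound and PED6 incubation · Technique – visual fluorescence microscopy scoring of gall bladder, gut · Read-out basis – visual per-well fluorescence inhibition score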

Test [9] in a line: inhibitors of Chlamydomonas gravitaxis, primary screen, whole organism, Chlamydomonas reinhardtii, WT vs cilia-less mutant, absorbance, 96-well (AID 463189;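 active means inhibition at or above 50% relative to wild type and mutant plate controls; inactive means inhibition below 50%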;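 further: 0% = wild type cc124 cells in DMSO and 100% = ciliumless bld1 mutant cells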). The settings on record: OD600 absorbance, 2 days, at 10 µM, stronger effect = higher value.
Where [10] appears, read: measured here: cell density z-score.
Where [11] appears, read: measured here: nuclear c-Myc green intensity z-score.
[12] abbreviates: measured here: nuclear pErk red intensity z-score, stronger effect = higher value.

Turning to `Cc1c(Cl)c(C(F)(F)F)nn1CC(=O)N1CCSCC1`, the cell count in test [1] amounted to 511. The inhibition in test [1] was -3.6% (inactive); in [2], -110% (inactive); in test [4], -9.7% (inactive); in test [9], -2.53% (inactive). In addition, in test [2], the nuclei count came to 152%. For the same molecule, the z-score in test [3] (setting [10]) is -0.563; in test [3] (setting [11]), -0.304; in test [3] (setting [12]) it was 1.29. Further, the fluorescence slope in test [5] was -0.555 (inactive). The NADPH fluorescence slope in test [6] was -4.7e-05 (inactive). Besides, the slope in test [7] was 0.00531 (inactive). Besides, the outcome in [8] was inactive.
For `CN=C1c2c(-c3ccccc3)c3cc(OC)ccc3n2CCN1C`, the cell count in test [1] came to 531. The inhibition in test [1] was -21.3% (inactive); in [2], -137% (inactive); in [4], -2.47% (inactive); in test [9], 2.56% (inactive). In test [2], the nuclei count worked out at 145%. Further, the values for the z-score in test [3] (setting [10]), in [3] (setting [11]) and in test [3] (setting [12]) were 0.562, 0.295 and -0.655, respectively. Further, the fluorescence slope in test [5] was -0.118 (active). Besides, in test [6], the NADPH fluorescence slope was -9.2e-06 (inactive). Moreover, the slope in [7] is 0.00488 (inactive). Besides, the result in test [8] was inactive.
As to `CC(C)(C)C1=Nn2c(nnc2-c2ccccn2)SC1`, in test [1], the cell count stood at 537. Besides, the inhibition in test [1] was -5.5% (inactive); in [2], -200% (inactive); in test [4] it was -2.47% (inactive); in test [9], -9.77% (inactive). This molecule also yielded a nuclei count in [2] of 165%. In addition, the z-score is 1.25 in [3] (setting [10]), 0.795 in test [3] (setting [11]) and -0.0968 in [3] (setting [12]). In test [5], the fluorescence slope is -0.417 (inactive). In addition, in [6], the NADPH fluorescence slope is -0.000136 (inactive). Besides, the slope in test [7] is 0.00561 (inactive). The outcome in test [8] was inactive.
In the case of `Cc1nnc(SCCC#N)n(CCC#N)c1=O`, the cell count in test [1] is 585. The inhibition was -13.5% (inactive) in test [1], 24.6% (inactive) in test [2], 1.12% (inactive) in test [4] and 7.85% (inactive) in test [9]. The nuclei count in test [2] amounted to 164%. The z-score in [3] (setting [10]) is -0.25; in [3] (setting [11]), 0.45; in [3] (setting [12]), 2.53. In addition, the fluorescence slope in test [5] was -0.396 (inactive). Also, the NADPH fluorescence slope in test [6] was -3e-05 (inactive). For the same molecule, in test [7], the slope is 0.00584 (inactive). The call in [8] was inactive.
For `COc1cccc(-c2nc(N3CC(C)CC(C)C3)c3ccccc3n2)c1O` (stereo unspecified), in [1], the cell count came to 535. Also, the inhibition in test [1] was -11.7% (inactive); in [2], -37.3% (inactive); in test [4], -5.26% (inactive); in [9], 0.389% (inactive). Moreover, the nuclei count in test [2] came out at 180%. Besides, the z-score in [3] (setting [10]) is -0.935; in test [3] (setting [11]), 0.42; in test [3] (setting [12]), 2.09. The fluorescence slope in test [5] was -0.393 (inactive). The NADPH fluorescence slope in [6] is -2.4e-05 (inactive). In addition, the slope in test [7] is 0.00414 (inactive). The molecule was classed as inactive in test [8].
In the case of `Clc1ccccc1-c1nnc2sc(-c3ccco3)nn12`, the cell count in test [1] is 568. The inhibition is -10.6% (inactive) in test [1], 37.2% (inactive) in test [2], 4.72% (inactive) in test [4] and 85.1% (active) in test [9]. Besides, in test [2], the nuclei count is 88.5%. Besides, the z-score is -0.391 in [3] (setting [10]), -0.433 in test [3] (setting [11]) and 1.6 in [3] (setting [12]). Further, the fluorescence slope in [5] is -0.43 (inactive). Also, the NADPH fluorescence slope in test [6] was -4.6e-05 (inactive). Further, in [7], the slope is 0.00572 (inactive). Moreover, in test [8], the call was inactive.
`O=S(=O)(c1ccccc1)N1CCC(N2CCCCCC2)CC1`: the cell count in [1] came out at 360. For the same molecule, the inhibition in [1] is -15.1% (inactive); in test [2], -30.4% (inactive); in test [4], -8.95% (inactive); in test [9], 32.5% (inactive). The molecule also showed a nuclei count in [2] of 107%. The figures for the z-score in test [3] (setting [10]), in [3] (setting [11]) and in [3] (setting [12]) were -1.31, -0.622 and 0.193, respectively. Further, the fluorescence slope in [5] is -0.39 (inactive). Besides, the NADPH fluorescence slope in [6] is 2.7e-05 (inactive). Further, the slope in [7] is 0.00532 (inactive). Also, in test [8], the outcome was inactive.

Broadly, the inhibition is the relative decrease from the control value, in per cent.
